We go through 13 compounds from ChEMBL document CHEMBL1275403 (J Med Chem, 2010).

A short description of data set [1]: Cytotoxicity against mouse ScGT1 cells assessed as cell viability at 1 uM after 5 days by calcein-AM assay. Format: cell-based. Conditions: read-out: Activity. Summed up: (§1)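 ScGT1 cells in DMEM with 10% FBS were plated at 25000 cells/well. Compounds were dissolved in DMSO, diluted in PBS and added at 10 nM–10 μM. Cells were incubated 5 days at 37 °C, 5% CO2. Viability was read by calcein-AM fluorescence as average percent viable cells versus untreated control. Values are mean of three experiments with SD.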

Data set [2] deals with ScGT1. The experiment in a line: Antiprion activity against scrapie prion protein-infected mouse ScGT1 cells assessed as accumulation of PrPSc at 1 uM after 5 days by Western blotting. Format: cell-based. Summed up:
(§2)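 ScGT1 cells in DMEM with 10% FBS were split 1:10 into Petri dishes and grown 2 days at 37 °C, 5% CO2. Non-toxic compound concentrations (10 nM–2 μM) were then added. After 5 days, cell proteins were extracted, quantified, proteinase K-digested and western-blotted. PK-resistant PrPSc was quantified by densitometry. EC50 is half-maximal inhibition. Values are mean of three experiments with SD.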
Background: Immunoblotting shows a protein as a band on a membrane.

Data set [3] is described as follows: Cytotoxicity against mouse ScGT1 cells assessed as cell viability at EC50 after 5 days by calcein-AM assay. Conditions: read-out: INH. Format: cell-based. The method, boiled down: as §1
The nature of data set [4]: Inhibition of scrapie prion protein-mediated lag phase prion fibril formation after 72 hrs by amyloid seeding assay. Summed up: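 In vitro amyloid seeding assay of recombinant PrP fibril formation, with compounds at 2 μM. The read-out is lag phase in hours, compared against an untreated control. Significance was tested by Student's t-test, n = 4.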
Data set [5] is described as follows: Antiprion activity against scrapie prion protein-infected mouse ScGT1 cells assessed as accumulation of PrPSc after 5 days by Western blotting. Format: cell-based. To be noted: ScGT1, 120 h. The method, boiled down: as §2
A short description of data set [6]: Antioxidant activity in mouse ScGT1 cells assessed as inhibition of ROS formation at 1 uM after 3 hrs by TBARS assay. Format: functional. To be noted: ScGT1, 3 h. Summed up: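 ScGT1 cells were treated at 1 μM, and lipid hydroperoxides and aldehydes were measured by the TBARS assay. Results are expressed as average percent TBARS of treated cells versus untreated cells. A water-soluble vitamin E derivative served as positive control. Values are mean ± SD, n = 3.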

The subject of data set [7] is ScGT1. Kind of data set: Antiprion activity against scrapie prion protein-infected mouse ScGT1 cells assessed as accumulation of PrPSc at 0.2 uM after 5 days by Western blotting. The class given is cell-based. The method, boiled down: as §2
Data set [8] can be described thus: Cytotoxicity against mouse ScGT1 cells assessed as cell viability at 0.2 uM after 5 days by calcein-AM assay. Conditions: read-out: Activity. Format: cell-based. The method, boiled down:
as §1

Turning to `O=C1C=C(NCCCNCCCNc2c3c(nc4ccccc24)CCCC3)C(=O)C=C1NCCCNCCCNc1c2c(nc3ccccc13)CCCC2`, the viability at 120 h, 1 µM in data set [1] is 95.4%. Further, the inhibition – broadly, the relative decrease from the control value, in per cent – in the data set with ScGT1 [2] is 3.4%.
As for `O=C1C=C(NCCCNc2c3c(nc4cc(Cl)ccc24)CCCC3)C(=O)C=C1NCCCNc1c2c(nc3cc(Cl)ccc13)CCCC2`, the viability at 120 h in data set [3] is 102%. The same compound had a TIME in data set [4] of 57 h. Also, the viability at 120 h, 1 µM in data set [1] was 78.6%. For the same compound, in data set [5], the EC50 (as a rule, the concentration needed to bring the measured effect to its halfway point) worked out at 170 nM. Also, in the data set with ScGT1 [2], the inhibition is 105%. The inhibition at 1 µM in data set [6] amounted to 69%.
Consider `O=C1C=C(NCCCNCCCNc2ccnc3cc(Cl)ccc23)C(=O)C=C1NCCCNCCCNc1ccnc2cc(Cl)ccc12`, for which the viability at 120 h in data set [3] was 91.3%. This compound also had a TIME in data set [4] of 40 h. The viability at 120 h, 1 µM in data set [1] is 105%. In addition, the EC50 in data set [5] was 1200 nM. In the data set with ScGT1 [2], the inhibition came to 49.1%. Further, the inhibition at 1 µM in data set [6] was 83%.
Turning to `Cc1c(C)c2c(c(C)c1O)CCC(C)(C(=O)O)O2` (configuration not stated) [TROLOX], the inhibition at 1 µM in data set [6] turned out to be 71%.
Regarding `O=C1C=C(NCCCNc2ccnc3cc(Cl)ccc23)C(=O)c2ccccc21`, the viability at 120 h, 1 µM in data set [1] was 94.3%. Further, the inhibition with ScGT1 [2] is 2.9%.
For `O=C1C=C(NCCCNc2ccnc3cc(Cl)ccc23)C(=O)C=C1NCCCNc1ccnc2cc(Cl)ccc12`, in data set [3], the viability at 120 h was 99.6%. This compound also yielded a TIME in data set [4] of 53 h. Further, the viability at 120 h, 1 µM in data set [1] was 100%. In data set [5], the EC50 was 730 nM. Besides, the inhibition with ScGT1 [2] is 85.5%. For the same compound, the inhibition at 1 µM in data set [6] is 83%.
On to `O=C1C=C(NCCNc2ccnc3cc(Cl)ccc23)C(=O)C=C1NCCNc1ccnc2cc(Cl)ccc12`, for which the viability at 120 h, 1 µM in data set [1] is 115%. Moreover, the inhibition with ScGT1 [2] is 6.2%.
For the compound `COc1ccc2nc3cc(Cl)ccc3c(NCCCNC3=CC(=O)C(NCCCNc4c5ccc(Cl)cc5nc5ccc(OC)cc45)=CC3=O)c2c1`, in data set [3], the viability at 120 h was 75.2%. In data set [4], this compound yielded a TIME of 45 h. The viability at 120 h, 1 µM in data set [1] is 65.5%. The EC50 in data set [5] came out at 680 nM. Also, the inhibition with ScGT1 [2] was 89.7%. Also, the inhibition at 1 µM in data set [6] came to 83%.
Take `COc1ccc2nccc(NCCCNC3=CC(=O)C(NCCCNc4ccnc5ccc(OC)cc45)=CC3=O)c2c1`: in data set [1], the viability at 120 h, 1 µM was 87.2%. Moreover, the inhibition with ScGT1 [2] turned out to be 4.7%.
Turning to `O=C1C=C(NCCNc2c3c(nc4ccccc24)CCCC3)C(=O)C=C1NCCNc1c2c(nc3ccccc13)CCCC2`, the viability at 120 h, 1 µM in data set [1] is 108%. Moreover, the inhibition in the data set on ScGT1 [2] came out at 7.1%.
As for `COc1ccc2nc3cc(Cl)ccc3c(NCCNC3=CC(=O)C(NCCNc4c5ccc(Cl)cc5nc5ccc(OC)cc45)=CC3=O)c2c1`, the viability at 120 h, 1 µM in data set [1] is 18.2%. In the data set on ScGT1 [7], the inhibition was found to be 3.1%. In data set [8], the viability at 120 h, 0.2 µM is 80.1%.
Regarding `COc1ccc2nc3cc(Cl)ccc3c(NCCCN3CCN(CCCNc4c5ccc(Cl)cc5nc5ccc(OC)cc45)CC3)c2c1`, in data set [3], the viability at 120 h was 92.4%. This compound displayed a TIME in data set [4] of 55 h. The viability at 120 h, 1 µM in data set [1] was 75.6%. Further, the EC50 in data set [5] was determined as 320 nM. Further, the inhibition in the data set with ScGT1 [2] was 102%. For the same compound, the inhibition at 1 µM in data set [6] was 93%.
Take `COc1ccc2nc3cc(Cl)ccc3c(NCCCNCCCNC3=CC(=O)C(NCCCNCCCNc4c5ccc(Cl)cc5nc5ccc(OC)cc45)=CC3=O)c2c1`: in data set [1], the viability at 120 h, 1 µM was 1.5%. Besides, in the data set with ScGT1 [7], the inhibition amounted to 5.4%. The viability at 120 h, 0.2 µM in data set [8] is 65.8%.
